Measured values from ChEMBL document CHEMBL4619802, “Discovery and Characterization of Pure RhlR Antagonists against Pseudomonas aeruginosa Infections” (J Med Chem, 2020).
Calls of active or inactive are those of the source. No cut-off for these calls is given here.

Experiments:
[1] = target: T1, Transcriptional activator protein LasR (Pseudomonas aeruginosa (strain ATCC 15692 / PAO1 / 1C / PRS 101 / LMG12228)) (UniProt P25084); assay: Antagonist activity at Pseudomonas aeruginosa LasR expressed in Escherichia coli DH5alpha at 0.1 to 10 uM incubated for 1.5 hrs by luminescence reporter gene assay
T1 sequence (whole entry): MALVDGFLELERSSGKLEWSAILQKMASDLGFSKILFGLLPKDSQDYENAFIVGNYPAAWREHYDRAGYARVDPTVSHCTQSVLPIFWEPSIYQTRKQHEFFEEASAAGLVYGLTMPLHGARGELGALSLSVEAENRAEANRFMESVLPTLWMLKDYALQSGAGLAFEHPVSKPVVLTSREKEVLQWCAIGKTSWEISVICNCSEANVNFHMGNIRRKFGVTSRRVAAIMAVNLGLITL

[2] = target: T2, HTH-type quorum-sensing regulator RhlR (Pseudomonas aeruginosa (strain ATCC 15692 / PAO1 / 1C / PRS 101 / LMG12228)) (UniProt P54292); assay: Modulation of RhlR in Pseudomonas aeruginosa assessed as inhibition of biofilm formation at 100 uM incubated for 24 hrs under static condition by crystal violet staining based assay relative to control; parameters: scale not given: the % may be the effect or the level left
T2 sequence (whole entry): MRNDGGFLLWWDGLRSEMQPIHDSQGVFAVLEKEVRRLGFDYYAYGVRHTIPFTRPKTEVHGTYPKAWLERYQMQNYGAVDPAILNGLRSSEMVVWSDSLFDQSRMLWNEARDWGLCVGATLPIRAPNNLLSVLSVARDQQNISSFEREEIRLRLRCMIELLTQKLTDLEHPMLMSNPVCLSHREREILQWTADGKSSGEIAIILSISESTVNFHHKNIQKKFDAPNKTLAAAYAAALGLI
Outline: (§1)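 P. aeruginosa overnight culture (OD595 1.0) diluted 1:20 in AB medium (pH 7.5, 1% glucose, casamino acids, arginine) with compound, in borosilicate bottles, 37 °C for 24 h without shaking. Growth taken as OD595 of the suspended culture. Attached cells washed twice with PBS, stained with 0.1% crystal violet for 10 min, dye eluted in ethanol and read at 545 nm.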

[3] = target: T3, Transcriptional regulator MvfR (Pseudomonas aeruginosa PA14) (UniProt A0A072ZLE6); assay: Antagonist activity at Pseudomonas aeruginosa PqsR expressed in Escherichia coli DH5alpha at 0.1 to 10 uM incubated for 1.5 hrs by luminescence reporter gene assay
T3 sequence (whole entry): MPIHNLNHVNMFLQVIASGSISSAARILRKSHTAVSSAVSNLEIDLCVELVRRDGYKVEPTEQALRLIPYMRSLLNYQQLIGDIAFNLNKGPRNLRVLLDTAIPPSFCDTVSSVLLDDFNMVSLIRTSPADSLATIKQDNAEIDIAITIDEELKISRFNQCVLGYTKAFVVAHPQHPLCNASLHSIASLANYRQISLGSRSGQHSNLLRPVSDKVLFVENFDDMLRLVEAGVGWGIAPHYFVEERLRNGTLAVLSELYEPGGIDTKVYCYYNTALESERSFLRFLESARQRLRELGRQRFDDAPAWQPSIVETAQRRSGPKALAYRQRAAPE

Pseudomonas aeruginosa [4] = assay: Downregulation of rhlA expression in biofilm of Pseudomonas aeruginosa at 10 uM after 24 hrs by RT-qPCR analysis relative to control; assay type: functional
Outline: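 P. aeruginosa (OD595 1.0) diluted 1:20 in AB medium with compound in borosilicate bottles, 37 °C for 24 h. Total RNA extracted from biofilm cells and run by SYBR RT-qPCR with QS-gene primers. Cycling: 95 °C 10 s, then 40 cycles of 95 °C 10 s and 60 °C 10 s.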

[5] = target: T2, HTH-type quorum-sensing regulator RhlR (Pseudomonas aeruginosa (strain ATCC 15692 / PAO1 / 1C / PRS 101 / LMG12228)); assay: Agonist activity at Pseudomonas aeruginosa RhlR expressed in Escherichia coli DH5alpha assessed as relative protein activity at 100 uM incubated for 1.5 hrs by luminescence reporter gene assay relative to control
[6] = target: T2, HTH-type quorum-sensing regulator RhlR (Pseudomonas aeruginosa (strain ATCC 15692 / PAO1 / 1C / PRS 101 / LMG12228)); assay: Modulation of RhlR in Pseudomonas aeruginosa assessed as inhibition of biofilm formation at 10 uM incubated for 24 hrs under static condition by crystal violet staining based assay relative to control; parameters: scale not given: the % may be the effect or the level left; outline: as §1
[7] = target: T3, Transcriptional regulator MvfR (Pseudomonas aeruginosa PA14); assay: Agonist activity at Pseudomonas aeruginosa PqsR expressed in Escherichia coli DH5alpha at 0.1 to 10 uM incubated for 1.5 hrs by luminescence reporter gene assay
[8] = target: T2, HTH-type quorum-sensing regulator RhlR (Pseudomonas aeruginosa (strain ATCC 15692 / PAO1 / 1C / PRS 101 / LMG12228)); assay: Antagonist activity at Pseudomonas aeruginosa RhlR expressed in Escherichia coli DH5alpha assessed as relative protein activity at 100 uM incubated for 1.5 hrs in presence of N-butyryl-L-homoserine lactone by luminescence reporter gene assay relative to control; parameters: scale not given: the % may be the effect or the level left
Outline: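 E. coli DH5α sdiA mutant carrying RhlR and rhlA::lacZ plasmids, at OD595 0.3 in LB. Compound given with BHL (10 µM per footnote) and 0.4% arabinose, 37 °C for 1.5 h.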

[9] = target: T1, Transcriptional activator protein LasR (Pseudomonas aeruginosa (strain ATCC 15692 / PAO1 / 1C / PRS 101 / LMG12228)); assay: Agonist activity at Pseudomonas aeruginosa LasR expressed in Escherichia coli DH5alpha at 0.1 to 10 uM incubated for 1.5 hrs by luminescence reporter gene assay
Pseudomonas aeruginosa [10] = assay: Antibacterial activity against Pseudomonas aeruginosa infected in Tenebrio molitor larvae assessed as larvae survival at 10 uM incubated for 20 days and measured every 5 days; assay type: functional
Outline: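 P. aeruginosa overnight culture (OD595 = 1.0) was centrifuged, and the supernatant passed through a 0.22 µm filter. 10 µL was injected into T. molitor larvae by syringe needle, with compounds or controls at 0–10 µM. Larvae were kept in Petri dishes at 25 °C for 20 days, and mortality was scored every 5 days.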

Pseudomonas aeruginosa [11] = assay: Effect on pqsR expression in Pseudomonas aeruginosa harboring RhlR mutant up to 10 uM after 24 hrs by RT-qPCR method; assay type: functional, organism-based
Outline: (§2)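 P. aeruginosa overnight culture (OD595 = 1.0) was diluted 1:20 in AB medium (pH 7.5) with compounds or controls at 0–10 µM. It was grown statically in borosilicate bottles at 37 °C for 24 h, and biofilm cells were collected. Total RNA was extracted with TRI reagent. SYBR-based RT-qPCR used QS gene primers: 95 °C 10 s, then 40 cycles of 95 °C 10 s and 60 °C 10 s.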

Pseudomonas aeruginosa [12] = assay: Effect on lasR expression in Pseudomonas aeruginosa harboring RhlR mutant up to 10 uM after 24 hrs by RT-qPCR method; assay type: functional, organism-based; outline: as §2
Pseudomonas aeruginosa [13] = assay: Effect on extracellular polymeric substance in biofilm of Pseudomonas aeruginosa assessed as reduction in carbohydrate level at 10 uM relative to control; assay type: functional; parameters: scale not given: the % may be the effect or the level left
Outline: (§3)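 Biofilm scraped from drip-flow reactor slides and resuspended in 0.01 M KCl. Sonicated 4 cycles of 5 s on/5 s off, supernatant filtered through 0.22 µm. Protein by Lowry/Folin, read at OD750. Carbohydrate by sulfuric acid 30 min then 5% phenol at 90 °C for 5 min, read at OD490. Each divided by OD595.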

Pseudomonas aeruginosa [14] = assay: Downregulation of rhlA expression in Pseudomonas aeruginosa harboring RhlR mutant up to 10 uM after 24 hrs by RT-qPCR method; assay type: functional, organism-based; outline: as §2
Pseudomonas aeruginosa [15] = assay: Downregulation of phzC1 expression in Pseudomonas aeruginosa harboring RhlR mutant up to 10 uM after 24 hrs by RT-qPCR method; assay type: functional, organism-based; outline: as §2
Pseudomonas aeruginosa [16] = assay: Antibacterial activity against Pseudomonas aeruginosa assessed as bacterial growth at 10 uM incubated for 24 hrs relative to control; assay type: functional; outline: as §1
Pseudomonas aeruginosa [17] = assay: Effect on lasB expression in Pseudomonas aeruginosa harboring RhlR mutant up to 10 uM after 24 hrs by RT-qPCR method; assay type: functional, organism-based; outline: as §2
Pseudomonas aeruginosa [18] = assay: Antibacterial activity against Pseudomonas aeruginosa assessed as bacterial growth at 100 uM incubated for 24 hrs relative to control; assay type: functional; outline: as §1
Pseudomonas aeruginosa [19] = assay: Effect on extracellular polymeric substance in biofilm of Pseudomonas aeruginosa assessed as reduction in protein level at 10 uM relative to control; assay type: functional; parameters: scale not given: the % may be the effect or the level left; outline: as §3
Pseudomonas aeruginosa [20] = assay: Effect on pycocyanin production in Pseudomonas aeruginosa harboring RhlR mutant at 10 uM after 24 hrs by […]; assay type: functional, organism-based
Outline: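 P. aeruginosa overnight culture (OD595 = 1.0) was diluted 1:100 in AB medium with compounds or controls at 0–10 µM and grown at 37 °C for 24 h. Pyocyanin was extracted from the supernatant with 50% TFA at 37 °C for 1 h, then filtered. It was quantified by C18 HPLC (99:1 water/TFA, 0.5 mL/min, 25 °C) as peak height at the 20 min retention time.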

| Activity [1] | Activity [2] [%] | Activity [3] | Activity [5] [%] | Activity [6] [%] | Activity [7] | Activity [8] [%] | Activity [9] | Structure (SMILES) | Activity (Pseudomonas aeruginosa [4]) | survival at 10 µM (Pseudomonas aeruginosa [10]) [%] | Activity (Pseudomonas aeruginosa [11]) | Activity (Pseudomonas aeruginosa [12]) | Activity (Pseudomonas aeruginosa [13]) [%] | Activity (Pseudomonas aeruginosa [14]) | Activity (Pseudomonas aeruginosa [15]) | Activity (Pseudomonas aeruginosa [16]) [%] | Activity (Pseudomonas aeruginosa [17]) | Activity (Pseudomonas aeruginosa [18]) [%] | Activity (Pseudomonas aeruginosa [19]) [%] | Activity (Pseudomonas aeruginosa [20]) |
| --- | --- | --- | --- | --- | --- | --- | --- | --- | --- | --- | --- | --- | --- | --- | --- | --- | --- | --- | --- | --- |
| inactive | 29 to 53 | inactive | 3 to 4 | 14 to 32 | inactive | 54 to 69 | inactive | CCCC(O)CC(=O)CCc1ccc(O)c(OC)c1 (stereo unspecified) | 65 - 79% |  |  |  |  |  |  |  |  |  |  |  |
| Active |  | inactive |  |  | inactive |  | inactive | CCCCC[C@H](O)CC(=O)CCc1ccc(O)c(OC)c1 [GINGEROL] | 38% |  |  |  |  |  |  | 96 |  | 101 |  |  |

| Structure (SMILES) | Activity [1] | Activity [2] [%] | Activity [3] | Activity [5] [%] | Activity [6] [%] | Activity [7] | Activity [8] [%] | Activity [9] | Activity (Pseudomonas aeruginosa [4]) | survival at 10 µM (Pseudomonas aeruginosa [10]) [%] | Activity (Pseudomonas aeruginosa [11]) | Activity (Pseudomonas aeruginosa [12]) | Activity (Pseudomonas aeruginosa [13]) [%] | Activity (Pseudomonas aeruginosa [14]) | Activity (Pseudomonas aeruginosa [15]) | Activity (Pseudomonas aeruginosa [16]) [%] | Activity (Pseudomonas aeruginosa [17]) | Activity (Pseudomonas aeruginosa [18]) [%] | Activity (Pseudomonas aeruginosa [19]) [%] | Activity (Pseudomonas aeruginosa [20]) |
| --- | --- | --- | --- | --- | --- | --- | --- | --- | --- | --- | --- | --- | --- | --- | --- | --- | --- | --- | --- | --- |
| CCCC(=O)C#Cc1ccc(F)c(F)c1 |  |  | inactive |  |  | inactive |  | inactive | 65 - 79% | 80 | inactive | inactive | 39 | Active | Active | 103 | inactive | 99 | 72 | inactive |
